In ChEMBL document CHEMBL3108749, “Discovery of a non-estrogenic irreversible inhibitor of 17β-hydroxysteroid dehydrogenase type 1 from 3-substituted-16β-(m-carbamoylbenzyl)-estradiol derivatives” (J Med Chem, 2014):

Tests used:
[1] = tested on: T47D; test: Cytotoxicity against human estrogen-starved estrogen-sensitive T47D cells assessed as cell growth at 1 uM after 7 days by MTS assay relative to control; type: functional; details: 168 h, read-out: Activity
Procedure, shortened: (§1)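 MCF-7 (DMEM-F12) or T-47D (RPMI) cells are kept in medium with insulin (50 ng/mL) and 5% dextran-coated charcoal-treated FBS, seeded at 3000 cells/well. After 48 h, medium is replaced with medium containing compound, renewed every two days, and cells grow seven days. Growth is read by CellTiter 96 aqueous (MTS) assay as % proliferation vs basal control (0%). Scored −/+/++/+++ bands.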

[2] = tested on: T47D; test: Cytotoxicity against human estrogen-starved estrogen-sensitive T47D cells assessed as cell growth at 0.1 uM after 7 days by MTS assay relative to control; type: functional; details: 168 h, read-out: Activity; procedure, shortened: as §1
[3] = biological target: T1, 17-beta-hydroxysteroid dehydrogenase type 1 (Homo sapiens) (UniProt P14061); test: Inhibition of 17-beta HSD1 in human T47D cells assessed as transformation of [14C]E1 to [14C]E2 at 0.1 uM after 24 hrs by thin layer chromatography; type: cell-based
T1 sequence (whole entry): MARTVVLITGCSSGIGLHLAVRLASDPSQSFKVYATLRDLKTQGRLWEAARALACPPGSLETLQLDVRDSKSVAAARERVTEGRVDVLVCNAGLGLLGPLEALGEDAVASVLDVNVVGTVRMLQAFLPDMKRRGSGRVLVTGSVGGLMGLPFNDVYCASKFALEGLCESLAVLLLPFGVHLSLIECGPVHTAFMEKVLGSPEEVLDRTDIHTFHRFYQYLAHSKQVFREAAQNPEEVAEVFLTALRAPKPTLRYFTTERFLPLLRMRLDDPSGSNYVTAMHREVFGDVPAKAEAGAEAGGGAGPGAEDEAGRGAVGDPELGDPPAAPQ
Procedure, shortened: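 T-47D cells (endogenous 17β-HSD1) are seeded at 3000 cells/well in RPMI with insulin (50 ng/mL) and 5% charcoal-stripped FBS. After 24 h, compound (from EtOH stock, 0.1 μM final) is added with [14C]-E1 (60 nM) for 24 h. Steroids are extracted into diethyl ether, separated by silica TLC (toluene/acetone 4:1) and quantified. Mean ± SD of ≥2 independent experiments in triplicate.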

[4] = tested on: MCF7; test: Cytotoxicity against human estrogen-starved estrogen-sensitive MCF7 cells assessed as cell growth at 1 uM after 7 days by MTS assay relative to control; type: functional; details: MCF7, 168 h, read-out: Activity; procedure, shortened: as §1
[5] = tested on: MCF7; test: Cytotoxicity against human estrogen-starved estrogen-sensitive MCF7 cells assessed as cell growth at 0.1 uM after 7 days by MTS assay relative to control; type: functional; details: MCF7, 168 h, read-out: Activity; procedure, shortened: as §1
[6] = biological target: T2, 3-keto-steroid reductase/17-beta-hydroxysteroid dehydrogenase 7 (Homo sapiens) (UniProt P56937); test: Inhibition of 17-beta HSD7 (unknown origin) transfected in HEK293 cells using [14C]E1 as substrate at 10 uM; type: cell-based
T2 sequence (whole entry): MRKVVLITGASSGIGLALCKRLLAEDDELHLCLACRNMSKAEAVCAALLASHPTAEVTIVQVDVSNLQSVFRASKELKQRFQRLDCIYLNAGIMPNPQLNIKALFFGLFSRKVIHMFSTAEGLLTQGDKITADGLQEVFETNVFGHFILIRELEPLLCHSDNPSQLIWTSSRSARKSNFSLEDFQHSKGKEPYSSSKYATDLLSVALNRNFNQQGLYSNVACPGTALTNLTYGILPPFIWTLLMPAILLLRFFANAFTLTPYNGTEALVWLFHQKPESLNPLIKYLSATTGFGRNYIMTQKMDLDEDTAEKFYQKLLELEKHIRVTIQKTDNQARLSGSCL
Procedure, shortened: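 Stably transfected HEK-293 cells in stripped-serum MEM with G418 and insulin, seeded 48 h. Then treated with compound in DMSO (<0.5% final) plus 60 nM substrate: [14C]-E2 for 17β-HSD2, [14C]-E1 for 17β-HSD7 and 17β-HSD12. Stopped at 12–25% substrate conversion; ether extraction, TLC, radiolabel quantification; triplicates, at least two experiments.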

| SMILES | % proliferation above basal control (0% = control) at 1 µM [1] [%] | percent proliferation above basal control at 0.1 µM [2] [%] | inhibition [3] [%] | percent proliferation above basal control at 1 µM [4] [%] | percent proliferation above basal control at 0.1 µM [5] [%] | inhibition [6] [%] |
| --- | --- | --- | --- | --- | --- | --- |
| C[C@]12CC[C@@H]3c4ccc(CCCO)cc4CC[C@H]3[C@@H]1C[C@H](Cc1cccc(C(N)=O)c1)[C@@H]2O | 5 | 0 | 20 | – | – | – |
| C[C@]12CC[C@@H]3c4ccc(C(=O)O)cc4CC[C@H]3[C@@H]1C[C@H](Cc1cccc(C(N)=O)c1)[C@@H]2O | – | – | 3 | > 30 | 5 | – |
| CCCN(CC)C(=O)c1ccc2c(c1)CC[C@@H]1[C@@H]2CC[C@]2(C)[C@@H](O)[C@@H](Cc3cccc(C(N)=O)c3)C[C@@H]12 | – | – | 10 | 0 | 0 | – |
| C[C@]12CC[C@@H]3c4ccc(CN)cc4CC[C@H]3[C@@H]1C[C@H](Cc1cccc(C(N)=O)c1)[C@@H]2O | – | – | 44 | > 30 | > 30 | – |
| C[C@]12CC[C@@H]3c4ccc(CN5CCCC5)cc4CC[C@H]3[C@@H]1C[C@H](Cc1cccc(C(N)=O)c1)[C@@H]2O | – | – | 10 | 5 | 0 | – |
| CNC(=O)Cc1ccc2c(c1)CC[C@@H]1[C@@H]2CC[C@]2(C)[C@@H](O)[C@@H](Cc3cccc(C(N)=O)c3)C[C@@H]12 | – | – | 11 | 0 | 0 | – |
| CCCCCCCN(C)[C@H]1CC[C@H]2C3CC[C@H]4NC(=O)CC[C@]4(C)[C@H]3CC[C@]12C (stereo partly specified) | – | – | – | – | – | 81 |
| CN(C)Cc1ccc2c(c1)CC[C@@H]1[C@@H]2CC[C@]2(C)[C@@H](O)[C@@H](Cc3cccc(C(N)=O)c3)C[C@@H]12 | – | – | 19 | 0 | 0 | – |
| C[C@]12CC[C@@H]3c4ccc(F)cc4CC[C@H]3[C@@H]1C[C@H](Cc1cccc(C(N)=O)c1)[C@@H]2O | – | – | 10 | 5 | 0 | – |
| C[C@]12CC[C@@H]3c4ccc(N)cc4CC[C@H]3[C@@H]1C[C@H](Cc1cccc(C(N)=O)c1)[C@@H]2O | – | – | 31 | 5 | 0 | – |
| C[C@]12CC[C@@H]3c4ccc(B(O)O)cc4CC[C@H]3[C@@H]1C[C@H](Cc1cccc(C(N)=O)c1)[C@@H]2O | – | – | 36 | > 30 | > 30 | – |
| C[C@]12CC[C@@H]3c4ccc(CCO)cc4CC[C@H]3[C@@H]1C[C@H](Cc1cccc(C(N)=O)c1)[C@@H]2O | – | – | 18 | 5 | 5 | – |
| CCc1ccc2c(c1)CC[C@@H]1[C@@H]2CC[C@]2(C)[C@@H](O)[C@@H](Cc3cccc(C(N)=O)c3)C[C@@H]12 | – | – | 6 | 0 | 0 | – |
| CN(C)C(=O)c1ccc2c(c1)CC[C@@H]1[C@@H]2CC[C@]2(C)[C@@H](O)[C@@H](Cc3cccc(C(N)=O)c3)C[C@@H]12 | – | – | 1 | 15 | 5 | – |
| C[C@]12CC[C@@H]3c4ccc(CCCl)cc4CC[C@H]3[C@@H]1C[C@H](Cc1cccc(C(N)=O)c1)[C@@H]2O | 0 | 0 | 12 | – | – | – |
| C[C@]12CC[C@@H]3c4ccc(CCI)cc4CC[C@H]3[C@@H]1C[C@H](Cc1cccc(C(N)=O)c1)[C@@H]2O | 0 | 0 | 54 | – | – | – |
| C[C@]12CC[C@@H]3c4ccc(C(=O)N5CCCC5)cc4CC[C@H]3[C@@H]1C[C@H](Cc1cccc(C(N)=O)c1)[C@@H]2O | – | – | 3 | 0 | 0 | – |
| C[C@]12CC[C@@H]3c4ccc(C(N)=O)cc4CC[C@H]3[C@@H]1C[C@H](Cc1cccc(C(N)=O)c1)[C@@H]2O | – | – | 2 | 15 | 0 | – |
| C[C@]12CC[C@@H]3c4ccc(CBr)cc4CC[C@H]3[C@@H]1C[C@H](Cc1cccc(C(N)=O)c1)[C@@H]2O | – | – | 30 | 0 | 0 | – |
| CCCN(CC)Cc1ccc2c(c1)CC[C@@H]1[C@@H]2CC[C@]2(C)[C@@H](O)[C@@H](Cc3cccc(C(N)=O)c3)C[C@@H]12 | – | – | 14 | 0 | 0 | – |
| C[C@]12CC[C@@H]3c4ccc(CO)cc4CC[C@H]3[C@@H]1C[C@H](Cc1cccc(C(N)=O)c1)[C@@H]2O | – | – | – | 5 | 0 | – |
| C[C@]12CC[C@@H]3c4ccc(CC(=O)O)cc4CC[C@H]3[C@@H]1C[C@H](Cc1cccc(C(N)=O)c1)[C@@H]2O | – | – | 7 | 5 | 0 | – |
| C[C@]12CC[C@@H]3c4ccc(CCc5ccccc5)cc4CC[C@H]3[C@@H]1C[C@H](Cc1cccc(C(N)=O)c1)[C@@H]2O | 0 | 0 | 17 | – | – | – |
